One test deals with T1, Autoinducer-2 kinase (Salmonella typhimurium (strain LT2 / SGSC1412 / ATCC 700720)) (UniProt Q8ZKQ6).
T1 sequence (whole entry): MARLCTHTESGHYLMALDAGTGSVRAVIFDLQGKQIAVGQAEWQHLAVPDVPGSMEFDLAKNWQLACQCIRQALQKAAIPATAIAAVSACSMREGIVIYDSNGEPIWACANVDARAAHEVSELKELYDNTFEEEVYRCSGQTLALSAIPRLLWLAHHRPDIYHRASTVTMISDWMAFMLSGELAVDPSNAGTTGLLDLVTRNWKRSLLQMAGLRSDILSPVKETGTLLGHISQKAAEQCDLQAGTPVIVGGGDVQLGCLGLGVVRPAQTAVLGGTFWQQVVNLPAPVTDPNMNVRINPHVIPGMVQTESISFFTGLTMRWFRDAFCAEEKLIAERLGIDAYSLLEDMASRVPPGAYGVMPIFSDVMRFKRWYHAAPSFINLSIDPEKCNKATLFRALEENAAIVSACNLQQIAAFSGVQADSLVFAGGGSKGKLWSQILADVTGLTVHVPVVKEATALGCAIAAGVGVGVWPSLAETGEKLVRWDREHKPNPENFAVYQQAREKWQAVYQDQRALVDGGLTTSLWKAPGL
Kind of test: Inhibition of Salmonella typhimurium LsrK expressed in Escherichia coli MET1158 at 200 uM using (S)-DPD as substrate after 15 mins by Kinase Glo luminescence assay relative to control. The following applies: Salmonella enterica subsp. enterica serovar Typhimurium. The essentials:
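Compound at 200 µM in triplicate with 300 nM LsrK, 300 µM (S)-DPD and 100 µM ATP in 25 mM triethanolamine pH 7.4, 200 µM MgCl2, 0.1 mg/mL BSA; 15 min incubation, then Kinase Glo reagent; luminescence read after 30 min; percent inhibition.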
(In general: In Kinase-Glo more light means more ATP remaining.)
Chain of Glycerol kinase (Escherichia coli (strain K12)) (P0A6F3 whole entry): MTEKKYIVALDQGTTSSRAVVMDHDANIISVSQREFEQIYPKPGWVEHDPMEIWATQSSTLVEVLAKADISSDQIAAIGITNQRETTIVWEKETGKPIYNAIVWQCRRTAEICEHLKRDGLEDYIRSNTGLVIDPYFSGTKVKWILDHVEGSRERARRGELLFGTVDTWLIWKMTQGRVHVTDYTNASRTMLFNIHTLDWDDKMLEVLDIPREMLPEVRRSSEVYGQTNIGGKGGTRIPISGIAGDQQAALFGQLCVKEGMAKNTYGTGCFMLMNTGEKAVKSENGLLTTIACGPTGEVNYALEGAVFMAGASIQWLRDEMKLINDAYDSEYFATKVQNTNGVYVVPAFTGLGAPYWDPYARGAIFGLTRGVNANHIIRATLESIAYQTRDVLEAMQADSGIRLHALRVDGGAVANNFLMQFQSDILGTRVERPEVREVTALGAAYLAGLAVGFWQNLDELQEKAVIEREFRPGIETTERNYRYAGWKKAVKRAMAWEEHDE
In the case of `OCC(O)c1cc(C23CC4CC(CC(C4)C2)C3)n[nH]1` (stereo not given), the inhibition (as a rule, the relative decrease from the control value, in per cent) was 0%.

In turn, `Cn1nc(-c2cccnc2)cc1C1COC2(CCCCC2)O1` (stereo not given) showed an inhibition of 4.92%.

The molecule `Cn1nc(-c2cccs2)cc1C1COC2(CCCCC2)O1` (stereo not given) had an inhibition of 0%.

Molecule `CC(C)c1cc(C(O)CO)n(C)n1` (stereo not given) had an inhibition of 0%.

Turning to `CC(C)n1nc(-c2ccccc2)cc1C1COC2(CCCCC2)O1` (stereo not given), the inhibition was 0%.

Take `CC(C)c1cc(C2COC3(CCCCC3)O2)n(C)n1` (stereo not given): the inhibition stood at 0%.

For `CCCc1nc(-c2cccs2)cc(C2COC3(CCCCC3)O2)n1` (stereo not given), the inhibition stood at 0.96%.

As for `Cn1nc(-c2ccon2)cc1C1COC2(CCCCC2)O1` (stereo not given), the inhibition came out at 9.83%.

For `Cn1nc(C23CC4CC(CC(C4)C2)C3)cc1C1COC2(CCCCC2)O1` (stereo not given), the inhibition came out at 0%.

In turn, `c1c(C2CC2)n[nH]c1C1COC2(CCCCC2)O1` (stereo not given) showed an inhibition of 1.47%.

As for `CC(C)c1cc(C2COC3(CCCCC3)O2)[nH]n1` (stereo not given), the inhibition turned out to be 7.14%.

`Cc1nc(C2CC2)cc(C2COC3(CCCCC3)O2)c1C(=O)O` (stereo not given) registered an inhibition of 6.26%.

`c1ccc(-c2cc(C3COC4(CCCCC4)O3)n(C3CC3)n2)cc1` (stereo not given) showed an inhibition of 0%.

As to `Cc1ccc2cnc(C(O)CO)cc2c1` (stereo not given), the inhibition amounted to 0.4%.

`Cn1nc(-c2ccccc2)cc1C1COC2(CCCCCC2)O1` (stereo not given) yielded an inhibition of 0%.

`OCC(O)c1cc(-c2cccs2)nc(-c2cccc(F)c2)n1` (stereo not given) showed an inhibition of 19.8%.

The molecule `N#CCCn1nc(-c2ccccc2)cc1C1COC2(CCCCC2)O1` (stereo not given) returned an inhibition of 0%.

With `Fc1cccc(-c2nc(-c3cccs3)cc(C3COC4(CCCCC4)O3)n2)c1` (stereo not given), the inhibition came to 0.2%.

Consider `Cn1nc(C2CCCC2)cc1C(O)CO` (stereo not given), for which the inhibition is 0%.

Regarding `CCOC(=O)c1c(C2COC3(CCCCC3)O2)cc(C2CC2)nc1C` (stereo not given), the inhibition was 0.36%.

Molecule `Cc1nc(-c2ccccc2)cc(C(O)CO)c1C(=O)O` (stereo not given) yielded an inhibition of 0.81%.

`Cc1cccc(-c2cc(C3COC4(CCCCC4)O3)n(C)n2)c1` (stereo not given): the inhibition was 1.07%.

Turning to `CCCc1nc(-c2cccs2)cc(C(O)CO)n1` (stereo not given), the inhibition worked out at 47.8%.

As to `Cn1nc(C2CC2)cc1C(O)CO` (stereo not given), the inhibition is 0%.

`OCC(O)c1cc(-c2cccs2)n[nH]1` (stereo not given) displayed an inhibition of 0%.

`Cn1nc(-c2ccccc2)cc1C1COC2(CCCCC2)O1` (stereo not given) came in with an inhibition of 78%.

Regarding `OCC(O)c1cc(C2CC2)nc(-c2ccccn2)n1` (stereo not given), the inhibition was determined as 2.94%.

The molecule `c1ccc(-c2nc(C3CC3)cc(C3COC4(CCCCC4)O3)n2)cc1` (stereo not given) came in with an inhibition of 0.76%.

As to `Cn1nc(-c2cc3ccccc3[nH]2)cc1C1COC2(CCCCC2)O1` (stereo not given), the inhibition was 4.38%.

Regarding `Cc1nc(-c2ccccc2)cc(C2COC3(CCCCC3)O2)c1C(=O)O` (stereo not given), the inhibition was found to be 0%.

The molecule `OCC(O)c1cc2ccccc2cn1` (stereo not given) displayed an inhibition of 0.48%.

`OCC(O)c1cc2ccoc2cn1` (stereo not given) came in with an inhibition of 2.07%.

`OCC(O)c1cc(-c2ccccc2)n[nH]1` (stereo not given) registered an inhibition of 0%.

For `Cn1nc(C2CCCC2)cc1C1COC2(CCCCC2)O1` (stereo not given), the inhibition came to 0%.

Consider `CCOC(=O)c1c(C2COC3(CCCCC3)O2)cc(-c2ccccc2)nc1C` (stereo not given), for which the inhibition turned out to be 0.1%.

For `Cn1nc(-c2ccccc2)cc1C1COC2(CCCC2)O1` (stereo not given), the inhibition was found to be 5.56%.

Turning to `Cc1ccc2cnc(C3COC4(CCCCC4)O3)cc2c1` (stereo not given), the inhibition amounted to 1.66%.

Take `Cn1nc(-c2cc(F)cc(Cl)c2)cc1C1COC2(CCCCC2)O1` (stereo not given): the inhibition came to 4.42%.

The molecule `Cc1nc2cc(C3COC4(CCCCC4)O3)ncc2s1` (stereo not given) returned an inhibition of 6.32%.

`OCC(O)c1cc(-c2ccccc2)nc(C2CC2)n1` (stereo not given) yielded an inhibition of 24.5%.

On to `c1ccc(-c2cc(C3COC4(CCCCC4)O3)n(C3CCCC3)n2)cc1` (stereo not given), for which the inhibition worked out at 0%.

On to `Oc1ccc2cc(C3COC4(CCCCC4)O3)ncc2c1` (stereo not given), for which the inhibition came to 28.6%.

In the case of `Cn1nc(-c2ccco2)cc1C(O)CO` (stereo not given), the inhibition turned out to be 0%.

`CC(=O)N1CCC2(CC1)OCC(c1cc(-c3ccccc3)nn1C)O2` (stereo not given) had an inhibition of 2.07%.

On to `Cc1nc(-c2ccccc2)cc(C2COC3(CCCCC3)O2)n1` (stereo not given), for which the inhibition was found to be 9.41%.

Molecule `OCC(O)c1cc(C2CCCC2)n[nH]1` (stereo not given) had an inhibition of 0%.

Consider `CCn1nc(-c2ccccc2)cc1C1COC2(CCCCC2)O1` (stereo not given), for which the inhibition came to 0%.

Molecule `Cn1nc(C2CC2)cc1C1COC2(CCCCC2)O1` (stereo not given) came in with an inhibition of 0%.

Turning to `c1c(C2CCCC2)n[nH]c1C1COC2(CCCCC2)O1` (stereo not given), the inhibition worked out at 0%.

Consider `Cn1nc(-c2cccs2)cc1C(O)CO` (stereo not given), for which the inhibition is 0%.

As for `c1ccc(-c2nc(C3CC3)cc(C3COC4(CCCCC4)O3)n2)nc1` (stereo not given), the inhibition was 21.2%.

With `c1ccc2cc(C3COC4(CCCCC4)O3)ncc2c1` (stereo not given), the inhibition came out at 14.9%.

As to `c1ccc(-c2cc(C3COC4(CCCCC4)O3)[nH]n2)cc1` (stereo not given), the inhibition is 53.6%.

With `Cc1nc2cnc(C(O)CO)cc2s1` (stereo not given), the inhibition is 0.1%.

Consider `c1coc(-c2cc(C3COC4(CCCCC4)O3)[nH]n2)c1` (stereo not given), for which the inhibition worked out at 43.5%.

For `CN(C)c1ccc(-c2cc(C3COC4(CCCCC4)O3)n(C)n2)cc1` (stereo not given), the inhibition stood at 0.19%.

Regarding `c1csc(-c2cc(C3COC4(CCCCC4)O3)[nH]n2)c1` (stereo not given), the inhibition was 26.5%.

`c1ccc(-c2cc(C3COC4(CCCCC4)O3)nc(C3CC3)n2)cc1` (stereo not given) returned an inhibition of 15.2%.

The molecule `Cn1nc(C23CC4CC(CC(C4)C2)C3)cc1C(O)CO` (stereo not given) returned an inhibition of 0%.

In turn, `OCC(O)c1cc2c(F)cccc2cn1` (stereo not given) had an inhibition of 0.65%.

In the case of `OCC(O)c1cc(C2CC2)nc(-c2ccccc2)n1` (stereo not given), the inhibition stood at 21.6%.

`Cn1nc(C2CCCCC2)cc1C1COC2(CCCCC2)O1` (stereo not given) gave an inhibition of 1.51%.

Turning to `Cc1nc(C2CC2)cc(C(O)CO)c1C(=O)O` (stereo not given), the inhibition amounted to 1.33%.

For the molecule `c1ccc(-c2cc(C3COC4(CCCCC4)O3)n(-c3ccccc3)n2)cc1` (stereo not given), the inhibition was 0%.

As for `c1cc2cc(C3COC4(CCCCC4)O3)ncc2s1` (stereo not given), the inhibition was 11.1%.

For `OCC(O)c1cc2ccsc2cn1` (stereo not given), the inhibition was determined as 0.17%.

`OCC(O)c1cc2ccc(O)cc2cn1` (stereo not given) returned an inhibition of 1.67%.

In turn, `Cn1nc(-c2ccco2)cc1C1COC2(CCCCC2)O1` (stereo not given) yielded an inhibition of 51.6%.

`Cc1cc(-c2ccccc2)nn1C` gave an inhibition of 2.01%.

In turn, `CC(C)c1cc(C(O)CO)[nH]n1` (stereo not given) displayed an inhibition of 0%.

Consider `c1c(C23CC4CC(CC(C4)C2)C3)n[nH]c1C1COC2(CCCCC2)O1` (stereo not given), for which the inhibition worked out at 0%.

`Cn1nc(-c2ccccc2)cc1C(O)CO` (stereo not given) had an inhibition of 0%.

In the case of `Cn1nc(-c2cccc(C#N)c2)cc1C1COC2(CCCCC2)O1` (stereo not given), the inhibition was determined as 0%.

`Cc1nc(-c2ccccc2)cc(C(O)CO)n1` (stereo not given) gave an inhibition of 0.22%.

Consider `c1cc2cc(C3COC4(CCCCC4)O3)ncc2o1` (stereo not given), for which the inhibition was determined as 5.75%.

Consider `OCC(O)c1cc(C2CC2)n[nH]1` (stereo not given), for which the inhibition worked out at 0%.

In turn, `Fc1cccc2cnc(C3COC4(CCCCC4)O3)cc12` (stereo not given) came in with an inhibition of 1.76%.

In the case of `Cn1nc(-c2ccccc2)cc1C1COC2(CCOCC2)O1` (stereo not given), the inhibition was 31.1%.

`OCC(O)c1cc(-c2ccco2)n[nH]1` (stereo not given) displayed an inhibition of 0%.

For another test, the target named is T2, Autoinducer-2 kinase (Salmonella typhimurium (strain LT2 / SGSC1412 / ATCC 700720), UniProt Q8ZKQ6).
T2 sequence (Q8ZKQ6 whole entry): T1 sequence (whole entry)
Kind of test: Inhibition of Salmonella typhimurium LsrK expressed in Escherichia coli MET1158 using (S)-DPD as substrate after 15 mins by Kinase Glo luminescence assay. Also noted: species or system Salmonella enterica subsp. enterica serovar Typhimurium.
Settings: not given
The method in brief: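 Dose-response at 6 concentrations (25–500 µM); 300 nM LsrK, 300 µM (S)-DPD, 100 µM ATP in 25 mM triethanolamine pH 7.4, 200 µM MgCl2, 0.1 mg/mL BSA plus Triton X-100; 15 min, Kinase Glo readout after 30 min; IC50 by four-parameter logistic fit; mean ±SD of two independent experiments (n = 4).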
On to `Cn1nc(-c2ccccc2)cc1C1COC2(CCCCC2)O1` (stereo not given), for which the half-maximal inhibitory concentration (IC50) (as a rule, the concentration needed to halve the response being measured) is 119 µM.

With `c1ccc(-c2cc(C3COC4(CCCCC4)O3)[nH]n2)cc1` (stereo not given), half-maximal inhibition (IC50) required 475 µM.

As for `c1coc(-c2cc(C3COC4(CCCCC4)O3)[nH]n2)c1` (stereo not given), the concentration for half-maximal inhibition (IC50) was 384 µM.

Regarding `Cn1nc(-c2ccco2)cc1C1COC2(CCCCC2)O1` (stereo not given), the IC50 was determined as 284 µM.

A further test concerns the target Glycerol kinase (Escherichia coli (strain K12)) (UniProt P0A6F3). Kind of test: Inhibition of Escherichia coli K12 glycerokinase at 25 to 500 uM using glycerol as substrate after 15 mins by Kinase Glo luminescence assay. Particulars: Escherichia coli K-12. The method in brief: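 E. coli glycerokinase 0.3 U/mL with 300 µM glycerol, then 100 µM ATP; run as the LsrK protocol (triethanolamine pH 7.4 buffer, 15 min incubation, Kinase Glo luminescence read after 30 min).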
Turning to `c1coc(-c2cc(C3COC4(CCCCC4)O3)[nH]n2)c1` (stereo not given), the inhibition result is “Dose-dependent effect”.

Regarding `Cn1nc(-c2ccco2)cc1C1COC2(CCCCC2)O1` (stereo not given), the inhibition result is “Dose-dependent effect”.

Values taken from ChEMBL document CHEMBL4400549, “DPD-Inspired Discovery of Novel LsrK Kinase Inhibitors: An Opportunity To Fight Antimicrobial Resistance” (J Med Chem, 2019).
